“Also recorded” adds a separate entry of the source.
Assays:
PC3M cells [1] = test: Lamellipodia formation at wound edge, phalloidin staining, PC3M; type: cell-based; details: HGF + 1 uM compound
[2] = system: Grb2 and focal adhesion kinase (FAK); details: treatment of cells; cited from earlier work
cell motility = details: cited from earlier work
angiogenesis = details: cited from earlier work
Biotin-Grb2 SH2 domain = Biotin-Grb2 SH2 domain (Homo sapiens, UniProt P62993); test: SPR direct binding, streptavidin-captured biotin-Grb2 SH2 domain; details: Biotin-Grb2, SA capture; reference line of the ratio
Sequence of Biotin-Grb2 SH2 domain (P62993 60-152 limits assumed): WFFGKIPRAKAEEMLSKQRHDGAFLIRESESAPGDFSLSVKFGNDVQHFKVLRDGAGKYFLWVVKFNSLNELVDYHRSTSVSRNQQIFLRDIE

PC3M cells [3] = test: Cell migration in modified Boyden chambers, HGF-stimulated; type: cell-based; details: HGF 50 ng/ml
Outline: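 PC3M cells pretreated with test compound for 24 h, then seeded at 200,000 cells per modified Boyden chamber. Migration stimulated with recombinant human HGF (50 ng/ml), with unstimulated cells run in parallel. Migrated cells counted by light microscopy in four fields (1 × 1.4 mm) per well, triplicate wells per condition. Means expressed as percent maximum ± standard deviation, with a dose-response series.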

[4] = system: Grb2-EGFR and Grb2-c-Met interactions; details: co-immunoprecipitation; cited from earlier work
PAK1 [5] = test: PAK1 nuclear translocation; type: cell-based; details: PC3M cells, 16 h, relative to nuclear CREB
Outline: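 PC3M cells treated with test compound for 16 h. Nuclear extracts prepared in high-salt buffer, resolved by SDS-PAGE and immunoblotted for PAK1, with CREB immunoblotted as reference.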

PAK1 [6] = test: PAK1 activation; type: cell-based; details: PC3M cells, 1 uM, 16 h
Outline: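 PC3M cells serum-deprived and either treated with test compound (1 uM) or left untreated for 16 h. They were then left unstimulated or briefly stimulated with HGF (50 ng/mL) for set times. Lysates run on SDS-PAGE and immunoblotted with anti-phospho-PAK1 antibody, with total PAK1 immunoblot as loading control.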

tumor metastasis = details: cited from earlier work
MDCK cells = test: Lamellipodia formation at wound edge, phalloidin staining, MDCK; type: cell-based, canine; details: HGF + 1 uM compound
[7] = biological target: proteins of SK-LMS-1 cell lysates (Homo sapiens, UniProt P62993); type: binding; details: compound-conjugated SA beads, cell extracts
Sequence of proteins of SK-LMS-1 cell lysates (Homo sapiens, UniProt P62993) (P62993 whole entry): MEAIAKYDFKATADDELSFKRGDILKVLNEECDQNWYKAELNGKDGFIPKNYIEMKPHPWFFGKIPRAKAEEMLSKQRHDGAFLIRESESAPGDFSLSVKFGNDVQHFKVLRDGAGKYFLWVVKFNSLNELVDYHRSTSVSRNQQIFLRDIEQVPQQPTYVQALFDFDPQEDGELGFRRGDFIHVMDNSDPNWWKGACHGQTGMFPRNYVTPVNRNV
Outline: (§1)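 Biotinylated test compound captured proteins from HGF-stimulated (25 ng/ml, 20 min) SK-LMS-1 detergent lysate on streptavidin beads, washed with 150–500 mM NaCl. Beads exchanged into 100 mM ammonium bicarbonate, reduced (10 mM DTT, 1 h, 51°C), alkylated (55 mM iodoacetamide, 45 min, 25°C) and trypsin-digested 6 h at 25°C. Acidified peptides analysed by nLC-ESI-MS/MS (ion trap, top-seven data-dependent) and searched against human NCBI database.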

Grb2 = Grb2 (Homo sapiens, UniProt P62993); type: binding; details: SK-LMS-1 lysate; for Capture of Grb2 on compound-conjugated SA beads (anti-Grb2 immunoblot): compound 3 uM, washes 150-500 mM NaCl
Sequence of Grb2 (P62993 whole entry): as above
Outline: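 SK-LMS-1 cells serum-deprived 16 h, stimulated with recombinant human HGF (25 ng/ml) for 20 min and lysed in cold non-ionic detergent buffer. Biotinylated test compound (3 uM) incubated with lysate 1 h on ice. Streptavidin beads then mixed in 1 h at 4°C and washed 5 times in lysis buffer with increasing NaCl (150–500 mM). Read-out: SDS-PAGE and anti-Grb2 immunoblot.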

Grb2 SH2 domain = Grb2 SH2 domain (Homo sapiens, UniProt P62993); test: SPR direct binding, amine-coupled Grb2 SH2 domain; details: for Ratio: Grb2, amine coupling, affinity relative to compound 2
Sequence of Grb2 SH2 domain (P62993 60-152 limits assumed): as the sequence (P62993 60-152 limits assumed) above

[8] = system: proteins of SK-LMS-1 cell lysates; type: binding, human; details: cell lysates; two or more unique peptides observed
Outline: as §1

NC(=O)C[C@H](NC(=O)C1(NC(=O)[C@H](Cc2ccc(C(C(=O)O)C(=O)O)cc2)NC(=O)C(=O)O)CCCCC1)C(=O)NCCCc1cccc2ccccc12 [Compound 1]
Actin reorganization and lamellipodia formation (phalloidin staining) (PC3M cells [1]): markedly reduced phalloidin staining at the leading edge
HGF-stimulated physical association between Grb2 and FAK [2]: disrupts HGF-stimulated physical association between Grb2 and focal adhesion kinase (FAK)
Cell motility (cell motility): blocks cell motility in a dose dependent fashion; also recorded: can inhibit cell motility
Angiogenesis (angiogenesis): inhibit
Ratio (Biotin-Grb2 SH2 domain): 1
Inhibition of cell migration (in words) (PC3M cells [3]): Inhibition of cell migration
Grb2-EGFR and Grb2-c-Met interactions [4]: able to disrupt Grb2-EGFR and Grb2-c-Met interactions
PAK1 nuclear translocation (PAK1 [5]): decreased PAK1 nuclear translocation
Steady state level of PAK1 autophosphorylation (PAK1 [6]; no HGF): little effect
HGF-stimulated PAK1 activation (PAK1 [6]; then HGF 50 ng/mL): completely inhibited
Tumor metastasis in vivo (tumor metastasis): inhibit
Lamellipodia extension into the wound (MDCK cells): significantly reduced the area and distance that lamellipodia extended into the wound

NC(=O)C[C@H](NC(=O)C1(NC(=O)[C@H](Cc2ccc(O)cc2)NC(=O)C(=O)O)CCCCC1)C(=O)NCCCc1cccc2c(OC(=O)CCCCCNC(=O)CCCC[C@@H]3SC[C@@H]4NC(=O)N[C@@H]43)cccc12 [Compound 4, (4R,5S,6S)-6-[5-(2-Oxo-hexahydro-thieno[3,4-d]imidazol-6-yl)-pentanoylamino]-hexanoic acid 5-{3-[3-carbamoyl-2-({1-[3-(4-hydroxy-phenyl)-2-(oxylyl-amino)-propionylamino]-cyclohexylcarbonyl}-amino)-propionylamino]-propyl}-naphthalen-1-yl ester]
Capture of Grb2 tryptic peptides (ESI-MS/MS) [7]: not by compound 4-conjugated beads
Capture of Grb2 on compound-conjugated SA beads (anti-Grb2 immunoblot) (Grb2): did not capture Grb2
Grb2 SH2 domain binding affinity (in words) (Grb2 SH2 domain; assay not stated): very poor Grb2 SH2 domain binding affinity
Inhibition of cell migration (in words) (PC3M cells [3]): No inhibition of cell migration

NC(=O)C[C@H](NC(=O)C1(NC(=O)[C@H](Cc2ccc(C(C(=O)O)C(=O)O)cc2)NC(=O)C(=O)O)CCCCC1)C(=O)NCCCc1cccc2c(OC(=O)CCCCCNC(=O)CCCC[C@@H]3SC[C@@H]4NC(=O)N[C@@H]43)cccc12 [Compound 3]
Capture of Grb2 tryptic peptides (ESI-MS/MS) [7]: captured by compound 3-conjugated SA beads
Protein Name (identified by mass spectrometry, captured by streptavidin-immobilized 3, but not by streptavidin-immobilized 4) [8]: histone H2B family ^b; also recorded: ribosomal protein S23; also recorded: ribosomal protein L17; also recorded: ribosomal protein S17; also recorded: pyruvate kinase 3 ^a
Capture of Grb2 SH3 domain-associated proteins (immunoblot) (Grb2; SA-bound compound): revealed the presence of Nck1, Nck2, Gab1 and Sos1
Capture of Grb2 on compound-conjugated SA beads (anti-Grb2 immunoblot) (Grb2): Grb2 was clearly retained
Ratio (Grb2 SH2 domain): 3
Inhibition of cell migration (in words) (PC3M cells [3]): significant and potent inhibition of migration

NC(=O)C[C@H](NC(=O)C1(NC(=O)[C@H](Cc2ccc(C(C(=O)O)C(=O)O)cc2)NC(=O)C(=O)O)CCCCC1)C(=O)NCCCc1cccc2c(O)cccc12 [Compound 2, 2-{4-[2-(1-(1S)-{2-Carbamoyl-1-[3-(5-hydroxy-naphthalen-1-yl)-propylcarbamoyl]-ethylcarbamoyl}-cyclohexylcarbamoyl)-2-(2S)-(oxalyl-amino)-ethyl]-phenyl}-malonic acid]
Ratio (Biotin-Grb2 SH2 domain): 1
Ratio (Grb2 SH2 domain): 1
